We go through 1 molecule from ChEMBL document CHEMBL4118034, “Orbicularisine: A Spiro-Indolothiazine Isolated from Gills of the Tropical Bivalve Codakia orbicularis” (J Nat Prod, 2017).

Calls of active or inactive are those of the source. The rule behind the calls is not given here. Some results are limits rather than exact numbers.

Assay [1] has as its system Streptococcus pneumoniae. Nature of the assay: Antibacterial activity against Streptococcus pneumoniae ATCC 49619 at 2 to 256 ug/ml measured after 24 hrs. The assay is classed as functional, organism-based. The gist of the method:
(§1)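 Stock: 2.7 mg compound in 100 µL DMSO, then diluted with 900 µL distilled water. Working solutions at 256, 128, 64, 32, 16, 8, 4 and 2 µg/mL; 20 µL of each went into 178 µL Mueller-Hinton broth. Inoculum: 2 µL overnight culture at 0.5 McFarland (1.5*10⁸ CFU/mL). Controls: DMSO–water growth and sterility. Incubation 24 h at 37 °C; wells scored by eye as clear or turbid.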

In assay [2] the test system is Pseudomonas aeruginosa. The assay can be described thus: Antibacterial activity against Pseudomonas aeruginosa ATCC […] at 2 to 256 ug/ml measured after 24 hrs. The format is functional, organism-based. The gist of the method: as §1
The target in assay [3] is Receptor-interacting serine/threonine-protein kinase 3 (Homo sapiens) (UniProt Q9Y572). Nature of the assay: Inhibition of human RIPK3 assessed as residual activity at 16 uM relative to control.
Receptor-interacting serine/threonine-protein kinase 3 (Homo sapiens), sequence (Q9Y572 whole entry, looked up): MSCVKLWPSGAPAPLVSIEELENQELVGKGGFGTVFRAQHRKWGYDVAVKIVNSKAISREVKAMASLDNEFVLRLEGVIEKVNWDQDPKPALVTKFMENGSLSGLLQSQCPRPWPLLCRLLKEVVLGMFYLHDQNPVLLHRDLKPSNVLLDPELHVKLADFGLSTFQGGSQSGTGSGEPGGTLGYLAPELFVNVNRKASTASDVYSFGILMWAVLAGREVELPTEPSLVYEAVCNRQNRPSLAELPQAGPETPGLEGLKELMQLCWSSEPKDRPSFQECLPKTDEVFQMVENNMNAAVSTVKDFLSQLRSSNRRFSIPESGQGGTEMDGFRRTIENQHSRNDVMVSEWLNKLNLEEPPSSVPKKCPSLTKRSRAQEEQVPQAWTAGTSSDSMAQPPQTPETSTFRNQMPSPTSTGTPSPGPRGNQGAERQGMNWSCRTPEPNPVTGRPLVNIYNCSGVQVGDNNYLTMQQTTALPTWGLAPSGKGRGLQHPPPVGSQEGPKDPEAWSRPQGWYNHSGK
Assay [4] deals with Enterococcus faecalis. The assay can be described thus: Antibacterial activity against Enterococcus faecalis ATCC 29212 at 2 to 256 ug/ml measured after 24 hrs. The format is functional, organism-based. The gist of the method:
as §1

The test system of assay [5] is Escherichia coli. The assay can be described thus: Antibacterial activity against Escherichia coli ATCC 35218 at 2 to 256 ug/ml measured after 24 hrs. The format is functional, organism-based. The gist of the method: as §1
The subject of assay [6] is Klebsiella pneumoniae. The assay can be described thus: Antibacterial activity against Klebsiella pneumoniae ATCC 700603 at 2 to 256 ug/ml measured after 24 hrs. The assay is classed as functional, organism-based. An outline of the steps:
as §1

Assay [7] has as its target CDK2/Cyclin A2 (Homo sapiens) (UniProt P24941+P20248). Nature of the assay: Inhibition of human CDK2/Cyclin A assessed as residual activity at 16 uM relative to control. The format is protein-complex assay.
Assay [8] concerns the target Dual specificity tyrosine-phosphorylation-regulated kinase 1A (Rattus norvegicus) (UniProt Q63470). The assay can be described thus: Inhibition of rat DYRK1A assessed as residual activity at 16 uM relative to control.
Assay [9] concerns HCT-116. The assay can be described thus: Cytotoxicity against human HCT116 cells up to 100 uM. The format is functional, cell-based.
Assay [10] deals with T1, Serine/threonine-protein kinase haspin (Homo sapiens) (UniProt Q8TF76).
T1 sequence (whole entry): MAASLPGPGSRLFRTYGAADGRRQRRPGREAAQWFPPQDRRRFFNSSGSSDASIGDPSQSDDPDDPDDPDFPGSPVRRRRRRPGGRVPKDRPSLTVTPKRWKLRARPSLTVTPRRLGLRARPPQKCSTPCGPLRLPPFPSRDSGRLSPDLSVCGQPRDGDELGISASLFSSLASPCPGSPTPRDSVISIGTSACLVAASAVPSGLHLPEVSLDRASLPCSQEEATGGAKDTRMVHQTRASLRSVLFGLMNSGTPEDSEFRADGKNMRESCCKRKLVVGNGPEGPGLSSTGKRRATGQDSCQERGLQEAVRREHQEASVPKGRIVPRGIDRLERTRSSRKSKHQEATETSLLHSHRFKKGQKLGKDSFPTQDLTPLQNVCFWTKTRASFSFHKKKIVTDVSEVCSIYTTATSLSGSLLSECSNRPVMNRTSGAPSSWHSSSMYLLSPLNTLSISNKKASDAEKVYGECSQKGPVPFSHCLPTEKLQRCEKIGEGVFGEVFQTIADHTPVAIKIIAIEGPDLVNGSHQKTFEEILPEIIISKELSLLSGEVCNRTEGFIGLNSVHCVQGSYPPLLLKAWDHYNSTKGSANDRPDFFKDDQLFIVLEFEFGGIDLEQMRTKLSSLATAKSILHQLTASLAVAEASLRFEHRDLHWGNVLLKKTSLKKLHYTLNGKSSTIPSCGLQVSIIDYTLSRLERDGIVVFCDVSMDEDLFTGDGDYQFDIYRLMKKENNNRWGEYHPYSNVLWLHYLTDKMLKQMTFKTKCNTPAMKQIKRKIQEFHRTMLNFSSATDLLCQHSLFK
Nature of the assay: Inhibition of human haspin assessed as residual activity at 16 uM relative to control.

The target of assay [11] is Cyclin-dependent kinase 5/CDK5 activator 1 (Homo sapiens) (UniProt Q00535+Q15078). The assay can be described thus: Inhibition of human CDK5/p25 assessed as residual activity at 16 uM relative to control. The format is protein-complex assay.
Cyclin-dependent kinase 5/CDK5 activator 1 (Homo sapiens), sequence (Q00535 whole entry): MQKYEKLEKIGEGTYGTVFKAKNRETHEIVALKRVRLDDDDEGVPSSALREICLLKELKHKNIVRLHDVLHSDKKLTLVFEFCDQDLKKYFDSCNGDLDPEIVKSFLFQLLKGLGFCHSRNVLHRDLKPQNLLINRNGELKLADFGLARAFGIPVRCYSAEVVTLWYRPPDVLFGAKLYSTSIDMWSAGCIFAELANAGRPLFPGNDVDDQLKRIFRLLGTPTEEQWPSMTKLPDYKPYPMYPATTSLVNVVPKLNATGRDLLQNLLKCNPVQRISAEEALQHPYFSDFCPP
Cyclin-dependent kinase 5/CDK5 activator 1 (Homo sapiens), sequence (Q15078 99-307 partner limits assumed): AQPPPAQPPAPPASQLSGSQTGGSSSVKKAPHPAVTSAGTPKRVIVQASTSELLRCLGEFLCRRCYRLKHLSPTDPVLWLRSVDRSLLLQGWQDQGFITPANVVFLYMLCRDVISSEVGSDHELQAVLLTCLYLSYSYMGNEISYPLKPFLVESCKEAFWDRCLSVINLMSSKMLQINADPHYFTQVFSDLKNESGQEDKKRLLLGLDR
The target in assay [12] is CDK9/cyclin T1 (Homo sapiens) (UniProt O60563+P50750). Nature of the assay: Inhibition of human CDK9/Cyclin T assessed as residual activity at 16 uM relative to control. The format is protein-complex assay.
The subject of assay [13] is Leishmania donovani. Nature of the assay: Inhibition of Leishmania donovani TLK assessed as residual activity at 16 uM relative to control.
Assay [14] addresses Aurora kinase B (Homo sapiens) (UniProt Q96GD4). The assay can be described thus: Inhibition of human Aurora-B assessed as residual activity at 16 uM relative to control.
The subject of assay [15] is U-87 MG. Nature of the assay: Cytotoxicity against human U87MG cells up to 100 uM. The format is functional, cell-based. To be noted: U-87MG ATCC.
For assay [16], the target named is T2, Putative casein kinase I (Leishmania major) (UniProt O96999).
T2 sequence (whole entry): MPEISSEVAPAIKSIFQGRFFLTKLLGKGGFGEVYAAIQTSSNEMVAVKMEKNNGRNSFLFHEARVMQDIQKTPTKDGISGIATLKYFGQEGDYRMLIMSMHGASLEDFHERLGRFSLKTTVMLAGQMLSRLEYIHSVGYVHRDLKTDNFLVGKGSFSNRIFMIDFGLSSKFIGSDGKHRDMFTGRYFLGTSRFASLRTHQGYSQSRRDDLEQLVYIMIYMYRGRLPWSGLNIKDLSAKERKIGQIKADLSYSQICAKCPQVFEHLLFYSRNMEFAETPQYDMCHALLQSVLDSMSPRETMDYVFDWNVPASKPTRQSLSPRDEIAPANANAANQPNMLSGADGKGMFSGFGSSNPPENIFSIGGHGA
Nature of the assay: Inhibition of Leishmania major CK1 assessed as residual activity at 16 uM relative to control.

In assay [17] the target is Serine/threonine-protein kinase pim-1 (Homo sapiens) (UniProt P11309). Nature of the assay: Inhibition of human Pim1 assessed as residual activity at 16 uM relative to control.
Serine/threonine-protein kinase pim-1 (Homo sapiens), sequence (P11309 whole entry, looked up): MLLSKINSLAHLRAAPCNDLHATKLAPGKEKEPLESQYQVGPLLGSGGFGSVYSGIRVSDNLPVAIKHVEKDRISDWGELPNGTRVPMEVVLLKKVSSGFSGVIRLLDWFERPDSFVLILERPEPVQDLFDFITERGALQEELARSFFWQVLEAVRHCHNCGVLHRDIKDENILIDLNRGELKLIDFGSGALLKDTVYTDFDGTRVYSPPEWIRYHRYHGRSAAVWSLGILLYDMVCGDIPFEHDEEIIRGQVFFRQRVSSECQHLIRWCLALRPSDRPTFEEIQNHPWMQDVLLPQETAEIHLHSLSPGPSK
The target of assay [18] is Glycogen synthase kinase-3 (Sus scrofa) (UniProt B2LUN4+I6LNT8). The assay can be described thus: Inhibition of pig GSK3 alpha/beta assessed as residual activity at 16 uM relative to control. The format is protein assay.

Aurora kinase B (Homo sapiens), sequence (Q96GD4 whole entry): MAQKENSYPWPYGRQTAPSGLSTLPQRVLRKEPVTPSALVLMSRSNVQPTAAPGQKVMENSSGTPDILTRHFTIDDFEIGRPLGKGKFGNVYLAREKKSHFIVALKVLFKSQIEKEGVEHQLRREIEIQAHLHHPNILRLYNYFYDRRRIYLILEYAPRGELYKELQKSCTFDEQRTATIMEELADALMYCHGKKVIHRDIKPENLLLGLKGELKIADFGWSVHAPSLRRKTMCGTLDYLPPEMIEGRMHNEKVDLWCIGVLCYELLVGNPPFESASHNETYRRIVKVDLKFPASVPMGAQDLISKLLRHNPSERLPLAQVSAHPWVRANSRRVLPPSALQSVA

In the case of `O=C1OC2(C(=O)Nc3ccccc32)C2=C1NCCS2(=O)=O` (stereo not drawn), the result in assay [1], in assay [2], in [4], in assay [5], in [6] and in assay [9] was inactive. Besides, the result in assay [15] was inactive. The Activity in assay [3], in assay [7], in [8], in [10], in assay [11] and in assay [12] was more than 60% in each case. In addition, the Activity in assay [13], in assay [14], in assay [16], in assay [17] and in assay [18] was more than 60% each time.
